Laboratory results taken from ChEMBL document CHEMBL1926530, “Novel pyrazolo[1,5-a]pyridines as p110α-selective PI3 kinase inhibitors: Exploring the benzenesulfonohydrazide SAR” (Bioorg Med Chem, 2012).
≈ marks a conversion by molar mass, not a printed value.

Experiments:
[1] = biological target: Phosphatidylinositol 4,5-bisphosphate 3-kinase catalytic subunit alpha isoform (Homo sapiens, UniProt P42336); experiment: Inhibition of recombinant PI3K p110alpha using L-alpha-phosphatidylinositol as substrate and [gamma33P]ATP after 60 mins by thin layer chromatographic technique
Sequence of Phosphatidylinositol 4,5-bisphosphate 3-kinase catalytic subunit alpha isoform (P42336 whole entry, canonical isoform): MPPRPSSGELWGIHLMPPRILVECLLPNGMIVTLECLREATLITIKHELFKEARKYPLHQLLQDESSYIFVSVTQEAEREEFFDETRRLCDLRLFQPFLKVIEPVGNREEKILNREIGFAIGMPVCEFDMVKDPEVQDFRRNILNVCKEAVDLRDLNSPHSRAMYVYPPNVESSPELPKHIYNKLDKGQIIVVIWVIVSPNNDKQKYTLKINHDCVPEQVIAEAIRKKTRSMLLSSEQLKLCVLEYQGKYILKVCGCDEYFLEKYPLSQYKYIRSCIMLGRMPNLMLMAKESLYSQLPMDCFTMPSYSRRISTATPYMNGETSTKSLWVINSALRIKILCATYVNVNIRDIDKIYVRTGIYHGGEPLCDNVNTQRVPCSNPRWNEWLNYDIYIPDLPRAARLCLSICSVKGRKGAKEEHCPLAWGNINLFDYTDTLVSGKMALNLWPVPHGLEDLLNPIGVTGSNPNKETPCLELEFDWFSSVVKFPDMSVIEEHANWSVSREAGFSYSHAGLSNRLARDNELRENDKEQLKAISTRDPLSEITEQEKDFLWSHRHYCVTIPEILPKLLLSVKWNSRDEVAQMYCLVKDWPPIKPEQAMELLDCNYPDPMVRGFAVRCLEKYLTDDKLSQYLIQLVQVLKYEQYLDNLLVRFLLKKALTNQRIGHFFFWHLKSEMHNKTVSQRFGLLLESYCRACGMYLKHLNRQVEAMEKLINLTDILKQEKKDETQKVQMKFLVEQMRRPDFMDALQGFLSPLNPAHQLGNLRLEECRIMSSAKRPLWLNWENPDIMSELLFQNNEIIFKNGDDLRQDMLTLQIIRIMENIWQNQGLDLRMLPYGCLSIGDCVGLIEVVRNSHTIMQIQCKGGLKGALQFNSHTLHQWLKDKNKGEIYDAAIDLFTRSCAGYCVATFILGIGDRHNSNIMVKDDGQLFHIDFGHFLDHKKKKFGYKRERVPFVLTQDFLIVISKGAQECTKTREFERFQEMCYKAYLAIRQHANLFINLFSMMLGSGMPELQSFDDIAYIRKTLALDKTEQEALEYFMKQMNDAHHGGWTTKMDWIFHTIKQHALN
Method in brief: (§1)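 In-house recombinant enzyme (0.1 µg) with L-α-phosphatidylinositol in 40 mM Tris-HCl pH 7.4, 200 mM NaCl, 1 mM EDTA; DMSO 1% final. Started with 5 mM MgCl₂, 100 µM ATP plus [γ-³³P]ATP; 1 h at room temperature, stopped with 1 M HCl. Lipids extracted, separated by TLC, phosphorimaged. Nine inhibitor concentrations; two experiments, IC50 averaged.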

[2] = Cytotoxicity against human NZOV9 cells harboring PI3K p110alpha Y1021C mutant assessed as inhibition of [3H]thymidine incorporation measured after 5 days; type: functional, cell-based
Method in brief: (§2)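 Early-passage lines grown in α-MEM with insulin, transferrin, selenite and 5% FBS. Wells seeded with 1000 cells; inhibitor in dilution steps up to a maximum of 20. Five days under 5% O₂/5% CO₂/90% N₂, ³H-thymidine added for the last 6 h. Duplicates per dose; fit y = y₀ + ae^−bx; IC50 = 50% reduction in incorporation.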

[3] = biological target: T1, Phosphatidylinositol 4,5-bisphosphate 3-kinase catalytic subunit delta isoform (Homo sapiens, UniProt O00329); experiment: Inhibition of recombinant PI3K p110delta using L-alpha-phosphatidylinositol as substrate and [gamma33P]ATP after 60 mins by thin layer chromatographic technique; method in brief: as §1
T1 sequence (O00329 whole entry): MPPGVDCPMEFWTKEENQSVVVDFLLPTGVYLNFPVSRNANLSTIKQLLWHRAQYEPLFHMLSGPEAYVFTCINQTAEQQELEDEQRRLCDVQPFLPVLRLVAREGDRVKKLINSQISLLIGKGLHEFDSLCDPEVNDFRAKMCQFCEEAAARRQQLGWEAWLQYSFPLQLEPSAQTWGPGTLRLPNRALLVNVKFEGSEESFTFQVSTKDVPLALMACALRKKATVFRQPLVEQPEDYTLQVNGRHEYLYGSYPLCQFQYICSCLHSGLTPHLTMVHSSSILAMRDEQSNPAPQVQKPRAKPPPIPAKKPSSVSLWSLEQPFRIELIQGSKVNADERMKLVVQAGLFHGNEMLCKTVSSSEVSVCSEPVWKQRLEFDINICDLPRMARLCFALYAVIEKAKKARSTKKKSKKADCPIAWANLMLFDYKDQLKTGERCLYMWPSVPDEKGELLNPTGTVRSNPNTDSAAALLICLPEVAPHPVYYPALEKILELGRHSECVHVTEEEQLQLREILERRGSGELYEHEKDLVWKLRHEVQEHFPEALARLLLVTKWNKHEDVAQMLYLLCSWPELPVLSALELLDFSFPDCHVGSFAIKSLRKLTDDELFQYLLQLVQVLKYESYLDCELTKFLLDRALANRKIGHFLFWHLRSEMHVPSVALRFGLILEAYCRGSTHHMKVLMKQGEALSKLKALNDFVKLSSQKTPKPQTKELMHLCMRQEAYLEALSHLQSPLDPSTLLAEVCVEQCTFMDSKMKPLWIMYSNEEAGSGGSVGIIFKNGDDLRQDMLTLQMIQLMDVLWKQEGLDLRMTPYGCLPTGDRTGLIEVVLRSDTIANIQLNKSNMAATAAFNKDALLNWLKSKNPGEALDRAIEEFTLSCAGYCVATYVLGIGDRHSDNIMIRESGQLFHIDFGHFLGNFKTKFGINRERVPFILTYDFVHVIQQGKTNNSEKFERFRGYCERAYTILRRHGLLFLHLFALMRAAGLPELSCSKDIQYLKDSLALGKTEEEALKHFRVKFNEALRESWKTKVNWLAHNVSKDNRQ

[4] = biological target: Phosphatidylinositol 4,5-bisphosphate 3-kinase catalytic subunit beta isoform (Homo sapiens, UniProt P42338); experiment: Inhibition of recombinant PI3K p110beta using L-alpha-phosphatidylinositol as substrate and [gamma33P]ATP after 60 mins by thin layer chromatographic technique; method in brief: as §1
Sequence of Phosphatidylinositol 4,5-bisphosphate 3-kinase catalytic subunit beta isoform (P42338 whole entry, canonical isoform): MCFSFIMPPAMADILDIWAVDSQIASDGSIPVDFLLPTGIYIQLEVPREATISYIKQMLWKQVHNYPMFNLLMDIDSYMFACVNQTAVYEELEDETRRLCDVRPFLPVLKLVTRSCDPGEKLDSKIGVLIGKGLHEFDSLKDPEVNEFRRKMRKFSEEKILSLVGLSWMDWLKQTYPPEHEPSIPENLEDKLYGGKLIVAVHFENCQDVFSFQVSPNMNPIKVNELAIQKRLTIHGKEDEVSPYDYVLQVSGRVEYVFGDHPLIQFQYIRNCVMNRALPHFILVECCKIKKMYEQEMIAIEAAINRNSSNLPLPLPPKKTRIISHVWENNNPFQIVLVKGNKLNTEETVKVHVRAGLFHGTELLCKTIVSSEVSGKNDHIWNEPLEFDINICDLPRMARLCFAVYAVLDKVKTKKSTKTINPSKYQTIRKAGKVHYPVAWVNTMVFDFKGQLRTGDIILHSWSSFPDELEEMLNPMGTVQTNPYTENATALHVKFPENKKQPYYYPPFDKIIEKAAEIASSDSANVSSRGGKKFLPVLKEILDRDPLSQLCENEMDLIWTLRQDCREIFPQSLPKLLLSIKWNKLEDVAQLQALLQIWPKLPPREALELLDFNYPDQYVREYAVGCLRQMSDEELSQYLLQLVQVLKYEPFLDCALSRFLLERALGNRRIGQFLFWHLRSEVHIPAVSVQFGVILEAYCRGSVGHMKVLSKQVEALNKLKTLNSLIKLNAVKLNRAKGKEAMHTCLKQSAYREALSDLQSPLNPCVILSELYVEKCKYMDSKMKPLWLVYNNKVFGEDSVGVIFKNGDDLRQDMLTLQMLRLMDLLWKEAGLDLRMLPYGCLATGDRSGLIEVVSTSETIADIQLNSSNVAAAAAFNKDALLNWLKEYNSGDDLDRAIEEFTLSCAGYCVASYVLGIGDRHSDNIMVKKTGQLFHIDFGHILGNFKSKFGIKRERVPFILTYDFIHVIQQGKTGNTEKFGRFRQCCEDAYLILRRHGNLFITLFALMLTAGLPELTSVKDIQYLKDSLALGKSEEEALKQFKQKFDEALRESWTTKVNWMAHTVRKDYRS

[5] = Cytotoxicity against human NZB5 cells assessed as inhibition of [3H]thymidine incorporation measured after 5 days; type: functional, cell-based; method in brief: as §2
[6] = Aqueous solubility of the compound; type: physicochemical; details: water
Method in brief: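 Solid mixed with water to make 2 mM, sonicated 15 min, centrifuged 13000 rpm for 6 min. Clear supernatant diluted 2-fold with water, recentrifuged and injected on HPLC. Peak area compared with a DMSO standard solution of the compound, correcting for dilution and injection volume.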

[7] = tested on: HCT-116; experiment: Antitumor activity against human HCT116 cells xenografted in Rag1 knockout mouse assessed as tumor growth delay at 20 mg/kg, ip QD measured on day 10 relative to untreated control; type: functional; details: route intraperitoneal
Method in brief: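 Male Rag1−/− mice (age-matched, SPF) inoculated s.c. with 5 × 10⁶ HCT-116 cells in PBS. Dosing started at ~150 mm³ tumours: q.d. i.p. in 7.5% DMSO, 42.5% PEG-400, 20% 2-hydroxypropyl-β-cyclodextrin, 30% water; controls received vehicle. Volume = (L × w²) × π/6, measured three times weekly; bodyweight daily. Treatment stopped if mean weight loss >15%; 1-way ANOVA with Holm–Sidak.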

Structure (SMILES)	IC50 [1]	IC50 [3]	IC50 [4]	solubility [6]	IC50 [2]	IC50 [5]	Activity [7]
Cc1ccc([N+](=O)[O-])cc1S(=O)(=O)N(CCN(C)C)/N=C/c1cnn2ccc(C#N)cc12	77 nM	180 nM	490 nM		390 nM	360 nM	
COC(=O)c1ccc(C)c(S(=O)(=O)N(C)/N=C/c2cnn3ccc(C#N)cc23)c1	990 nM	400 nM	> 1000 nM		1900 nM	2400 nM	
Cc1ccc([N+](=O)[O-])cc1S(=O)(=O)N(CCN1CCCCC1)/N=C/c1cnn2ccc(C#N)cc12	140 nM	89 nM	> 1000 nM		490 nM	1100 nM	
Cc1ccc([N+](=O)[O-])cc1S(=O)(=O)N(C)/N=C/c1cnn2ccc(C#N)cc12				0.1 µg/mL (≈ 0.251 µM)	1400 nM		21.2%
Cc1ccccc1S(=O)(=O)N(C)/N=C/c1cnn2ccc(C#N)cc12	700 nM	2000 nM	> 1000 nM		12000 nM	> 20000 nM	
Cc1ccc(C(=O)O)cc1S(=O)(=O)N(C)/N=C/c1cnn2ccc(C#N)cc12	> 1000 nM	> 1000 nM	> 1000 nM		> 20000 nM	> 20000 nM	
Cc1ccc(NC(=O)C(F)(F)F)cc1S(=O)(=O)N(C)/N=C/c1cnn2ccc(C#N)cc12	> 1000 nM	> 1000 nM	> 1000 nM		9100 nM	2300 nM	
Cc1ccc(C)c(S(=O)(=O)N(C)/N=C/c2cnn3ccc(C#N)cc23)c1	100 nM	> 1000 nM	> 1000 nM		880 nM	2100 nM	
Cc1c([N+](=O)[O-])cccc1S(=O)(=O)N(C)/N=C/c1cnn2ccc(C#N)cc12	> 1000 nM	> 1000 nM	> 1000 nM		> 20000 nM	> 20000 nM	
Cc1cc([N+](=O)[O-])ccc1S(=O)(=O)N(C)/N=C/c1cnn2ccc(C#N)cc12	65 nM	> 1000 nM	> 1000 nM		> 20000 nM	> 20000 nM	
CC(=O)Nc1ccc(C)c(S(=O)(=O)N(C)/N=C/c2cnn3ccc(C#N)cc23)c1	> 1000 nM	> 1000 nM	> 1000 nM		> 20000 nM	> 20000 nM	
CCN(CC)CCN(/N=C/c1cnn2ccc(C#N)cc12)S(=O)(=O)c1cc([N+](=O)[O-])ccc1C	82 nM	110 nM	> 1000 nM		1700 nM	3500 nM	
Cc1ccc(S(C)(=O)=O)cc1S(=O)(=O)N(C)/N=C/c1cnn2ccc(C#N)cc12	350 nM	200 nM	830 nM		620 nM	500 nM	
Cc1ccc(N)cc1S(=O)(=O)N(C)/N=C/c1cnn2ccc(C#N)cc12	> 1000 nM	> 1000 nM	> 1000 nM				

More lines, main results first:

IC50 [1]	IC50 [3]	IC50 [4]	solubility [6]	Structure (SMILES)	IC50 [2]	IC50 [5]	Activity [7]
4.7 nM	120 nM	44 nM		CN(/N=C/c1cnn2ccc(C#N)cc12)S(=O)(=O)c1cc([N+](=O)[O-])ccc1F	400 nM	480 nM	
4.5 nM	10 nM	230 nM		Cc1ccc([N+](=O)[O-])cc1S(=O)(=O)N(CCN1CCOCC1)/N=C/c1cnn2ccc(C#N)cc12	540 nM	500 nM	
21 nM	35 nM	60 nM		Cc1ccc(C(F)(F)F)cc1S(=O)(=O)N(C)/N=C/c1cnn2ccc(C#N)cc12	1300 nM	980 nM	
0.5 nM	24 nM	64 nM		CN(/N=C/c1cnn2ccc(C#N)cc12)S(=O)(=O)c1cc([N+](=O)[O-])ccc1Cl	350 nM	880 nM	
1.5 nM	13 nM	280 nM		CCc1ccc([N+](=O)[O-])cc1S(=O)(=O)N(C)/N=C/c1cnn2ccc(C#N)cc12	80 nM	170 nM	
27 nM	32 nM	> 1000 nM		Cc1ccc([N+](=O)[O-])cc1S(=O)(=O)N(Cc1ccccc1)/N=C/c1cnn2ccc(C#N)cc12	2500 nM		
0.8 nM	22 nM	63 nM	0.2 µg/mL (≈ 0.483 µM)	COc1ccc([N+](=O)[O-])cc1S(=O)(=O)N(C)/N=C/c1cnn2ccc(C#N)cc12	50 nM	90 nM	
13 nM	230 nM	360 nM		Cc1ccc(Cl)cc1S(=O)(=O)N(C)/N=C/c1cnn2ccc(C#N)cc12	540 nM	670 nM	
0.5 nM	9.3 nM	62 nM	0.2 µg/mL (≈ 0.485 µM)	CCN(/N=C/c1cnn2ccc(C#N)cc12)S(=O)(=O)c1cc([N+](=O)[O-])ccc1C	90 nM	30 nM	
17 nM	8.6 nM	68 nM		Cc1ccc([N+](=O)[O-])cc1C(=O)N(C)/N=C/c1cnn2ccc(C#N)cc12	> 20000 nM	> 20000 nM	
1.8 nM	39 nM	300 nM		CC(C)c1ccc([N+](=O)[O-])cc1S(=O)(=O)N(C)/N=C/c1cnn2ccc(C#N)cc12	260 nM	180 nM	
14 nM	100 nM	340 nM		Cc1cccc([N+](=O)[O-])c1S(=O)(=O)N(C)/N=C/c1cnn2ccc(C#N)cc12	7600 nM	3700 nM	
36 nM	410 nM	1200 nM		CN(/N=C/c1cnn2ccc(C#N)cc12)S(=O)(=O)c1cccc([N+](=O)[O-])c1	690 nM	380 nM	
55 nM	310 nM	550 nM		Cc1ccc(F)cc1S(=O)(=O)N(C)/N=C/c1cnn2ccc(C#N)cc12	14000 nM	> 20000 nM	
2.4 nM	59 nM	130 nM		Cc1ccc(C#N)cc1S(=O)(=O)N(C)/N=C/c1cnn2ccc(C#N)cc12	210 nM	280 nM	
40 nM	37 nM	79 nM		Cc1ccc([N+](=O)[O-])cc1CN(C)/N=C/c1cnn2ccc(C#N)cc12	1900 nM	1700 nM	
13 nM	180 nM	620 nM		Cc1ccc(Br)cc1S(=O)(=O)N(C)/N=C/c1cnn2ccc(C#N)cc12	570 nM	700 nM	
2.2 nM	24 nM	44 nM	0.5 µg/mL (≈ 1.17 µM)	CN(C)c1ccc([N+](=O)[O-])cc1S(=O)(=O)N(C)/N=C/c1cnn2ccc(C#N)cc12	100 nM	40 nM	
11 nM	16 nM	67 nM		CN(/N=C/c1cnn2ccc(C#N)cc12)C(=O)c1cccc([N+](=O)[O-])c1	6000 nM	1800 nM	
